Data reported in ChEMBL document CHEMBL4270616, “Asymmetrical meta-methoxylated diarylpentanoids: Rational design, synthesis and anti-cancer evaluation in-vitro” (Eur J Med Chem, 2018).

Legend:
[1] = tested on: SW-620; test: Cytotoxicity against human SW620 cells after 72 hrs by MTT assay; type: functional, cell-based; details: SW-620, 72 h
Summary of the method: (§1)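 Tumour lines kept in DMEM with 10% FBS and 1% penicillin/streptomycin at 37°C, 5% CO2. Seeded at 1500-5000 cells/well by doubling time and size, 24 h, then compound in DMSO-containing medium (final DMSO 0.1%) for 72 h. MTT (5 mg/mL) 4 h at 37°C, DMSO solubilisation, absorbance at 570 nm.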

[2] = tested on: A549; test: Cytotoxicity against human A549 cells after 72 hrs by MTT assay; type: functional, cell-based; details: A549, 72 h; summary of the method: as §1
[3] = Cytotoxicity against human EJ28 cells after 72 hrs by MTT assay; type: functional, cell-based; details: EJ-28, 72 h; summary of the method: as §1
[4] = tested on: HT-1080; test: Cytotoxicity against human HT1080 cells after 72 hrs by MTT assay; type: functional, cell-based; details: HT-1080, 72 h; summary of the method: as §1
[5] = tested on: MCF7; test: Cytotoxicity against human MCF7 cells after 72 hrs by MTT assay; type: functional, cell-based; details: MCF7, 72 h; summary of the method: as §1
[6] = tested on: NHDF; test: Cytotoxicity against NHDF after 72 hrs by MTT assay; type: cell-based; details: Homo sapiens
Summary of the method: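 NHDF grown in DMEM with 5% FBS at 37°C, 5% CO2. Seeded at 1500-5000 cells/well, 24 h, then compound added in DMSO-containing medium (final DMSO 0.1%) for 72 h. MTT (5 mg/mL in medium) added for 4 h at 37°C, formazan dissolved in DMSO, absorbance read at 570 nm.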

[7] = tested on: SW-620; test: Cytotoxicity against human SW620 cells assessed as inhibition of cell proliferation at 20 uM after 72 hrs by MTT assay relative to control; type: functional; details: SW-620, 72 h
Summary of the method: (§2)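 Single-concentration screen at 20 μM with 72 h exposure in DMEM with 10% FBS, final DMSO 0.1%. Read-out was MTT (5 mg/mL, 4 h, 37°C), DMSO solubilisation and absorbance at 570 nm, expressed as percent inhibition. Lines reaching a threshold percentage went on to IC50 determination.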

[8] = tested on: A549; test: Cytotoxicity against human A549 cells assessed as inhibition of cell proliferation at 20 uM after 72 hrs by MTT assay relative to control; type: functional; details: A549, 72 h; summary of the method: as §2
[9] = Cytotoxicity against human EJ28 cells assessed as inhibition of cell proliferation at 20 uM after 72 hrs by MTT assay relative to control; type: functional; details: EJ-28, 72 h; summary of the method: as §2
[10] = tested on: HT-1080; test: Cytotoxicity against human HT1080 cells assessed as inhibition of cell proliferation at 20 uM after 72 hrs by MTT assay relative to control; type: functional; details: HT-1080, 72 h; summary of the method: as §2
[11] = tested on: MCF7; test: Cytotoxicity against human MCF7 cells assessed as inhibition of cell proliferation at 20 uM after 72 hrs by MTT assay relative to control; type: functional; details: MCF7, 72 h; summary of the method: as §2

Compound | IC50 [1] [µM] | IC50 [2] [µM] | IC50 [3] [µM] | IC50 [4] [µM] | IC50 [5] [µM] | IC50 [6] [µM] | inhibition at 20 µM [7] [%] | inhibition at 20 µM [8] [%] | inhibition at 20 µM [9] [%] | inhibition at 20 µM [10] [%] | inhibition at 20 µM [11] [%]
COc1ccc(/C=C2\CCC/C(=C\c3ccccc3Cl)C2=O)cc1OC | 7.1 | > 20 | 6.9 | 6.8 | 10.4 | 21.6 | > 50 | > 50 | > 50 | > 50 | > 50
COc1cc(/C=C2\CCC/C(=C\c3cccc(OC)c3OC)C2=O)cc(OC)c1 | 3.8 | 10.2 | 3.6 | 4.5 | 1.7 | 13.1 | > 50 | > 50 | > 50 | > 50 | > 50
COc1cc(/C=C/C(=O)CC(=O)/C=C/c2ccc(O)c(OC)c2)ccc1O [CURCUMIN] | 14 | 17.9 | 10.5 | 13.1 | 9.8 | 24.1 |  |  |  |  | 
COc1cccc(/C=C2\CCC/C(=C\c3ccc(Br)cc3)C2=O)c1OC | 11.1 | > 20 | 15.2 | 13.7 | 13.8 | 21.4 | > 50 | > 50 | > 50 | > 50 | > 50
COc1cc(/C=C2\CCC/C(=C\c3ccc(OC)c(OC)c3)C2=O)ccc1O | 4.5 | 10.3 | 4.6 | 4.6 | 7.9 | 13.7 | > 50 | > 50 | > 50 | > 50 | > 50
COc1ccc(/C=C2\CCC/C(=C\c3cccc(Br)c3)C2=O)cc1OC | 4.2 | 12.8 | 4.9 | 5.2 | 5.3 | 12.4 | > 50 | > 50 | > 50 | > 50 | > 50
COc1cccc(/C=C2\CCC/C(=C\c3ccc(OC)c(OC)c3)C2=O)c1 | 3.7 | 6.7 | 4.2 | 4.6 | 4.6 | 11.6 | > 50 | > 50 | > 50 | > 50 | > 50
COc1ccc(/C=C2\CCC/C(=C\c3ccc(OC)c(OC)c3)C2=O)c(OC)c1 | > 20 | > 20 | > 20 | 17.1 | 15.6 | > 50 | > 50 | > 50 | > 50 | > 50 | > 50
COc1cccc(/C=C2\CCC/C(=C\c3ccc(Cl)cc3)C2=O)c1OC | 11.1 | > 20 | 11 | 11.1 | 10.3 | 18.6 | > 50 | > 50 | > 50 | > 50 | > 50
COc1cccc(/C=C2\CCC/C(=C\c3cc(OC)c(OC)c(OC)c3)C2=O)c1OC | 2.5 | 5.9 | 2.4 | 2.3 | 1.4 | 7.9 | > 50 | > 50 | > 50 | > 50 | > 50
COc1cccc(/C=C2\CCC/C(=C\c3ccc(O)c(O)c3)C2=O)c1OC | 6.3 | > 20 | 6.4 | 4.7 | 4.7 | 17.9 | > 50 | > 50 | > 50 | > 50 | > 50
